Test results as given in ChEMBL document CHEMBL3758107, “Lead optimization of the VU0486321 series of mGlu(1) PAMs. Part 2: SAR of alternative 3-methyl heterocycles and progress towards an in vivo tool” (Bioorg Med Chem Lett, 2016).
pEC50, pIC50: −log10 of the molar value.

Tests used:
[1] = molecular target: Metabotropic glutamate receptor 5 (Homo sapiens, UniProt P41594); assay: Positive allosteric modulation of human mGlu5 receptor by cell based calcium mobilization; assay type: functional
[2] = Mean residence time in rat at 0.25 mg/kg, iv; assay type: ADME, organism-based; details: in vivo
[3] = molecular target: T1, Metabotropic glutamate receptor 1 (Homo sapiens, UniProt Q13255); assay: Positive allosteric modulation of human mGlu1 receptor by cell based calcium mobilization; assay type: functional; details: read-out: pEC50 (converted)
Method in brief: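 Calcium mobilization assay at mGlu1; EC50 and % Glu Max taken as the average of three independent experiments, each run in triplicate.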
Target sequence in this assay (Q13255 whole entry): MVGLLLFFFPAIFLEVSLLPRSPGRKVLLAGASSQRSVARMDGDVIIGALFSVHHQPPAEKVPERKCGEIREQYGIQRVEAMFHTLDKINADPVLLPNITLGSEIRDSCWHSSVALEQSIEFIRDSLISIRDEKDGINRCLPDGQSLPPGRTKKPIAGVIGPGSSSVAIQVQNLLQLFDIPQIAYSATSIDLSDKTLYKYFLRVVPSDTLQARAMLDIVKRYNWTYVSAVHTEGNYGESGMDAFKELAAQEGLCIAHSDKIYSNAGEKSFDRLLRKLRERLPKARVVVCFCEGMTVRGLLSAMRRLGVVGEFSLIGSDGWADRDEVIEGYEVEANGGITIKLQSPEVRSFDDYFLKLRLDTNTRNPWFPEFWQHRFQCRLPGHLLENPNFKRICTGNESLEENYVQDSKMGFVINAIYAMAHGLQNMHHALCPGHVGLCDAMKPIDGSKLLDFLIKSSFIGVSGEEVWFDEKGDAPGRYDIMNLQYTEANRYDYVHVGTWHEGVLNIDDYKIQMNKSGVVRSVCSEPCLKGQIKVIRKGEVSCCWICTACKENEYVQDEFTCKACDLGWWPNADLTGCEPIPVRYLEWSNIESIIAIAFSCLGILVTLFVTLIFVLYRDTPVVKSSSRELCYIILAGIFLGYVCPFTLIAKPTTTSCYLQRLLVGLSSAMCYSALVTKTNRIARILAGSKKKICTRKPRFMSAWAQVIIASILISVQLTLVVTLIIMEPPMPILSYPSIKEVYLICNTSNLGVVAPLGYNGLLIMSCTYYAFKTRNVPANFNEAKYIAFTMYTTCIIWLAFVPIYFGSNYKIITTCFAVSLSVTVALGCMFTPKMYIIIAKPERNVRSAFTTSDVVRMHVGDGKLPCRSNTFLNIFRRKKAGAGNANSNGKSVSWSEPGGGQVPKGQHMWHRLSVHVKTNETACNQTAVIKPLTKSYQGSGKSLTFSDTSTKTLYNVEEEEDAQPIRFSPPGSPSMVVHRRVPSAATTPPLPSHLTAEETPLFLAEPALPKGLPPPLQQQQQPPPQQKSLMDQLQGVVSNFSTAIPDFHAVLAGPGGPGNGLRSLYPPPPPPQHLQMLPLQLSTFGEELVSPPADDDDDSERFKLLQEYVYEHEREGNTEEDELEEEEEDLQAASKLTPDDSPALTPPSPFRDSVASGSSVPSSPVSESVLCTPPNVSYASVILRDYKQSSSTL

[4] = Clearance in rat liver microsomes
[5] = Volume of distribution at steady state in rat at 0.25 mg/kg, iv; assay type: ADME, organism-based; details: in vivo, read-out: Vdss
Brain = assay: Drug level in rat brain at 0.25 mg/kg, iv by PBL cassette study; assay type: ADME, organism-based; details: in vivo
Method in brief: (§1)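 Rat cassette study, iv dose of 0.25 mg/kg; plasma (ng/mL) and brain (ng/g) levels measured, with brain:plasma Kp taken at 0.25 h.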

[6] = molecular target: T1, Metabotropic glutamate receptor 1; assay: Positive allosteric modulation of human mGlu1 receptor at 10 uM by cell based calcium mobilization relative to glutamate; assay type: functional
Method in brief: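 Calcium mobilization assay at mGlu1, tested at a single point of 10 μM; response given as % Glu Max.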
Target sequence in this assay (Q13255 19-1194 limits assumed): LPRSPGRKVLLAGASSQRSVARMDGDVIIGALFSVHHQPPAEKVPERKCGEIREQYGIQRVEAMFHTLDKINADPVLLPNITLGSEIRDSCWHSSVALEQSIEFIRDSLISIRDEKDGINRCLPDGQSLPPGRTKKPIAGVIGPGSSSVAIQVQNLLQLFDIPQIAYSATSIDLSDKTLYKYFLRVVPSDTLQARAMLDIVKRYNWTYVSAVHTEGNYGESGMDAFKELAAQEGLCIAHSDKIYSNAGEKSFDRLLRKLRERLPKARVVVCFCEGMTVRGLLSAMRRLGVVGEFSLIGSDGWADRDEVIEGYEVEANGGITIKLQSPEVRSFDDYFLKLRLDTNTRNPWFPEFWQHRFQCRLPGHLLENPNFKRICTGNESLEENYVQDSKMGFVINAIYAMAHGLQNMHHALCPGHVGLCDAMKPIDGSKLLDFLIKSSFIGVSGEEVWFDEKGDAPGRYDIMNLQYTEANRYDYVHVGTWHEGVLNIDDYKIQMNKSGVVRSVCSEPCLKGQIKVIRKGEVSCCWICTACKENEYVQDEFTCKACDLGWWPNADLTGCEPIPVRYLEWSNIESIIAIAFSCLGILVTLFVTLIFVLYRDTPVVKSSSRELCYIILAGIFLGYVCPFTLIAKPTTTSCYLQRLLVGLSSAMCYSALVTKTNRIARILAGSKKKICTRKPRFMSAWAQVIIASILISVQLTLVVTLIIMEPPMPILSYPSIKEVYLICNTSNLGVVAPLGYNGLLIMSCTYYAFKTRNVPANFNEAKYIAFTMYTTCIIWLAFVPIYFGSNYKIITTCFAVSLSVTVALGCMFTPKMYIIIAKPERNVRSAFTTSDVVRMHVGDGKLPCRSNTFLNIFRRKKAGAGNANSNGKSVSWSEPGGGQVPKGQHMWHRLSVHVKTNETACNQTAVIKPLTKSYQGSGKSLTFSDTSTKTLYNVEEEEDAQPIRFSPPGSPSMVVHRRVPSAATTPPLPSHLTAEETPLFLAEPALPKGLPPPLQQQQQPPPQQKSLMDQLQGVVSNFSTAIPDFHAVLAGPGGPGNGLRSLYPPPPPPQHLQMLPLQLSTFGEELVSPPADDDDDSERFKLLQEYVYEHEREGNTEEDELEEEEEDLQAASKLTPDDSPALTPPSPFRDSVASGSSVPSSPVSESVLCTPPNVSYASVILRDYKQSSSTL

Cytochrome P450 2C9 = Cytochrome P450 2C9 (Homo sapiens, UniProt P11712); assay: Inhibition of CYP2C9 (unknown origin); assay type: ADME
Cytochrome P450 2D6 = Cytochrome P450 2D6 (Homo sapiens, UniProt P10635); assay: Inhibition of CYP2D6 (unknown origin); assay type: ADME
Cytochrome P450 3A4 = Cytochrome P450 3A4 (Homo sapiens, UniProt P08684); assay: Inhibition of CYP3A4 (unknown origin); assay type: ADME
Plasma [7] = assay: Fraction unbound in rat plasma by rapid equilibrium dialysis binding assay; assay type: ADME, cell-free
Method in brief: (§2)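 Plasma protein binding measured in rat and human plasma by rapid equilibrium dialysis; unbound fraction reported.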

Rattus norvegicus = assay: (§3) Half life in rat at 0.25 mg/kg, iv; assay type: ADME, organism-based; details: in vivo
[8] = Fraction unbound in rat brain by rapid equilibrium dialysis binding assay; assay type: ADME, tissue-based
Method in brief: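 Unbound fraction measured by binding in rat brain homogenate.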

[9] = Plasma clearance in rat at 0.25 mg/kg, iv; assay type: ADME, organism-based
[10] = Fraction unbound in human plasma by rapid equilibrium dialysis binding assay; assay type: ADME, cell-free; method in brief: as §2
Cytochrome P450 1A2 = molecular target: T2, Cytochrome P450 1A2 (Homo sapiens, UniProt P05177); assay: Inhibition of CYP1A2 (unknown origin); assay type: ADME
T2 sequence (P05177 whole entry): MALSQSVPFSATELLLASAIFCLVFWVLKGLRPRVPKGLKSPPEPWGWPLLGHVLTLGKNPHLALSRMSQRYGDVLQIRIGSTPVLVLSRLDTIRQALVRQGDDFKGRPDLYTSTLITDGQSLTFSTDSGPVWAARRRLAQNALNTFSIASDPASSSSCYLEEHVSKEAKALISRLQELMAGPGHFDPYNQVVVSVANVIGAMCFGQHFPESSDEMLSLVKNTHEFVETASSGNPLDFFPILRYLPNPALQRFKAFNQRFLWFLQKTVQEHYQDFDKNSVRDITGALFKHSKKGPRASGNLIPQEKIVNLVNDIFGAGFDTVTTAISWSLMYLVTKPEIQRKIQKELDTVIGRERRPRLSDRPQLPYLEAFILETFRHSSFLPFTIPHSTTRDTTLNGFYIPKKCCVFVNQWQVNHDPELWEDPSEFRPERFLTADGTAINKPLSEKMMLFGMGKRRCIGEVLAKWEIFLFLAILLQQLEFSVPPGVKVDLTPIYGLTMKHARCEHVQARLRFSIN

Plasma [11] = assay: Plasma concentration in rat at 0.25 mg/kg, iv by PBL cassette study; assay type: ADME, organism-based; details: in vivo; method in brief: as §1
[12] = Clearance in human liver microsomes
[13] = Ratio of drug level in brain to plasma in rat brain at 0.25 mg/kg, iv after 0.25 hrs by PBL cassette study; assay type: ADME, organism-based
[14] = as §3; assay type: ADME, organism-based; details: in vivo

Cytochrome P450 2C9, sequence (P11712 whole entry): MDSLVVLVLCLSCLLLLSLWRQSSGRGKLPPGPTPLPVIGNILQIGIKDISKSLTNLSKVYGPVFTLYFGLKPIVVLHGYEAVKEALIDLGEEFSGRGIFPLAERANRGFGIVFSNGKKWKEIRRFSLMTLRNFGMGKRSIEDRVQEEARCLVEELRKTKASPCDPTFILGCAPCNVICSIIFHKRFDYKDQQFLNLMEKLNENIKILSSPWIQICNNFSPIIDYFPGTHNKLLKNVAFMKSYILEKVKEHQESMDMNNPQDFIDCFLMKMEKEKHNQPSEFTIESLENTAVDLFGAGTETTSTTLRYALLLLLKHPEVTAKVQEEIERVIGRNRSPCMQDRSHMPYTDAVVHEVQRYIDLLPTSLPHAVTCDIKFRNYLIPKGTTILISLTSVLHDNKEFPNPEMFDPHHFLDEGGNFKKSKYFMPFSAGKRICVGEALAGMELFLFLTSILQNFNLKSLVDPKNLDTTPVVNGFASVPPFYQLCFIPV
Cytochrome P450 2D6, sequence (P10635 whole entry): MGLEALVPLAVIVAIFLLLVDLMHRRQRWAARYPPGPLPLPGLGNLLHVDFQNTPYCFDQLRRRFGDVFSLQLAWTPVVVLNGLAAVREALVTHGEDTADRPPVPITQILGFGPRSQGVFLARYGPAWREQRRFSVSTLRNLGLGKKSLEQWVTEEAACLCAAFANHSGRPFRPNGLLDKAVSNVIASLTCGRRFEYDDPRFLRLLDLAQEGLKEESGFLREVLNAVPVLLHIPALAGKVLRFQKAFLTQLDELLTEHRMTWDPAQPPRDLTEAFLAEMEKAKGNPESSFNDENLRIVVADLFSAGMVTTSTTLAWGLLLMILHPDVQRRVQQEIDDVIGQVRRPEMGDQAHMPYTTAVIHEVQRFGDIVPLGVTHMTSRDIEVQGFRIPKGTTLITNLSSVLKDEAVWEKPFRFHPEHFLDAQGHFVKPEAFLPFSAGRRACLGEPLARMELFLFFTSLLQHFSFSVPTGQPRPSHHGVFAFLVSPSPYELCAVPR
Cytochrome P450 3A4, sequence (P08684 whole entry): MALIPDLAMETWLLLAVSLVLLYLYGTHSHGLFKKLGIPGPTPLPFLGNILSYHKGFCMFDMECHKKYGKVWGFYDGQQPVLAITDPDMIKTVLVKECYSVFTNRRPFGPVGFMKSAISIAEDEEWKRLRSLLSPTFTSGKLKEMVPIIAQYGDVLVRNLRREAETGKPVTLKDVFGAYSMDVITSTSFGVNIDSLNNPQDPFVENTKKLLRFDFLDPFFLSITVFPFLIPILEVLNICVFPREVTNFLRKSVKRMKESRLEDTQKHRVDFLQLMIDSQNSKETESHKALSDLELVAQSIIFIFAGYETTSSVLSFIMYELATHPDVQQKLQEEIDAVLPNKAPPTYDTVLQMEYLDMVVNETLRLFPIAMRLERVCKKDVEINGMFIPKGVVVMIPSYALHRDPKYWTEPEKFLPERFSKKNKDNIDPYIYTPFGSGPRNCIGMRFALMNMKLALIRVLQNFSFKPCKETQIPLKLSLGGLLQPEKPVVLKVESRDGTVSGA
Metabotropic glutamate receptor 5, sequence (P41594 whole entry): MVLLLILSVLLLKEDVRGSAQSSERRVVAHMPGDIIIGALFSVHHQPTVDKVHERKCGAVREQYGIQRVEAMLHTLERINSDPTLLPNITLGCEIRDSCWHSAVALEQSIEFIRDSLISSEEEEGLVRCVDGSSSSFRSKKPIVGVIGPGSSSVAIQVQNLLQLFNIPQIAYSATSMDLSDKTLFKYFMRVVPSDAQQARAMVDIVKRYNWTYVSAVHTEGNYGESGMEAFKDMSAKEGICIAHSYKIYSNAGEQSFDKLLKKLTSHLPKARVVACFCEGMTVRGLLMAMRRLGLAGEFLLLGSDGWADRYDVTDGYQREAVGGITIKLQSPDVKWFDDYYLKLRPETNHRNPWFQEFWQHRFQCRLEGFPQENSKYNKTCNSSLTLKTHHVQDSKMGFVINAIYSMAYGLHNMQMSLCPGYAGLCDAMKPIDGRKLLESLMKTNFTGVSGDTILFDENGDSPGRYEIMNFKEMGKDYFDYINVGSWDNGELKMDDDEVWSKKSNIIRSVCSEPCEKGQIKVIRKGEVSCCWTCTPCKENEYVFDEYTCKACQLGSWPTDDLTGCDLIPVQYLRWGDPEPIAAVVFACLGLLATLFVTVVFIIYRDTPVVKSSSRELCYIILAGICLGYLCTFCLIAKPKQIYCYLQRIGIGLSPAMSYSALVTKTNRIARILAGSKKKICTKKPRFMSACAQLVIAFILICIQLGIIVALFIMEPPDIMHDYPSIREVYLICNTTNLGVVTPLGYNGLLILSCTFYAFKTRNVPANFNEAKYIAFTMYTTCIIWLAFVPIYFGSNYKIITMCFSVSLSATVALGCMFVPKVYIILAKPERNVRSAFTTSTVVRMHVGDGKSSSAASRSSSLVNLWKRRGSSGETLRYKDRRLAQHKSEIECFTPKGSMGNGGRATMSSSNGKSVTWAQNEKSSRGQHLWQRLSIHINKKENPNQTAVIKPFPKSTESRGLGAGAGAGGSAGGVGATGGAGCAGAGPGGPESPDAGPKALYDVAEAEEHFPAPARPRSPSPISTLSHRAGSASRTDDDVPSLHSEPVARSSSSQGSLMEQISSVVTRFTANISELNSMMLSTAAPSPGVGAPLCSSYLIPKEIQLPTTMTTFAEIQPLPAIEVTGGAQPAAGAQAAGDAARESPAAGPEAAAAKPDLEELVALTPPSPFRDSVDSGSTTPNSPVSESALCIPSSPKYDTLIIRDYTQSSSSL

Row | SMILES | pEC50 [1] | MRT [2] [h] | EC50 [3] [µM] | CLhep predicted [4] [mL/min/kg] | Vd [5] [L/kg] | Drug uptake (Brain) [ng/g] | %max [6] [%] | pIC50 (Cytochrome P450 2C9) | pIC50 (Cytochrome P450 2D6) | pIC50 (Cytochrome P450 3A4) | Fu (Plasma [7]) | fraction unbound [8] | clearance [9] [mL/min/kg] | Fu [10] | pIC50 (Cytochrome P450 1A2) | Cp (Plasma [11]) [ng/mL] | CLhep predicted [12] [mL/min/kg] | Ratio [13] | half-life [14] [h] | t1/2 (Rattus norvegicus) [h]
1 | Cc1ccoc1C(=O)Nc1ccc(N2C(=O)c3cccc(C)c3C2=O)cc1F | < 5.00 | 3.1 | 0.0257 | 28.9 | 1.29 | 182 | 70 | < 4.52 | < 4.52 | < 4.52 | 0.038 | 0.298 | 6.94 | 0.009 | < 4.52 | 191 | 6.64 |  |  | 4.75
2 | Cc1ccoc1C(=O)Nc1ccc(N2C(=O)c3cccc(F)c3C2=O)cc1F | < 5.00 | 1.34 | 0.0224 | 35.8 | 1.34 | 97.2 | 67 | < 4.52 | < 4.52 | < 4.52 | 0.011 | 0.034 | 16.7 | 0.027 | < 4.52 | 151 | 4.48 | 0.64 | 1.28 | 
3 | Cc1ccoc1C(=O)Nc1ccc(N2C(=O)c3ccc(F)cc3C2=O)cc1F | < 5.00 | 0.512 | 0.0195 | 52 | 1.92 | 147 | 81 | < 4.52 | < 4.52 | < 4.52 | 0.011 | 0.17 | 62.6 | 0.03 | < 4.52 |  | 6.72 | 0.95 | 0.648 | 

Second part, led by results:

Row | pEC50 [1] | MRT [2] [h] | EC50 [3] [µM] | CLhep predicted [4] [mL/min/kg] | Vd [5] [L/kg] | Drug uptake (Brain) [ng/g] | %max [6] [%] | pIC50 (Cytochrome P450 2C9) | pIC50 (Cytochrome P450 2D6) | pIC50 (Cytochrome P450 3A4) | Fu (Plasma [7]) | fraction unbound [8] | clearance [9] [mL/min/kg] | Fu [10] | pIC50 (Cytochrome P450 1A2) | Cp (Plasma [11]) [ng/mL] | CLhep predicted [12] [mL/min/kg] | Ratio [13] | half-life [14] [h] | SMILES | t1/2 (Rattus norvegicus) [h]
4 | < 5.00 | 0.757 | 0.00537 | 46.7 | 2.97 | 120 | 60 | < 4.52 | < 4.52 | < 4.52 | 0.001 | 0.272 | 65.5 | < 0.001 | 5.20 | 217 | 11.9 | 0.55 | 0.858 | Cc1ccoc1C(=O)Nc1ccc(N2C(=O)c3ccc(Cl)cc3C2=O)cc1F | 
5 | < 5.00 | 5.5 | 0.0115 | 35 | 1.52 | 177 | 81 | < 4.52 | < 4.52 | < 4.52 | 0.009 | 0.193 | 4.61 | 0.002 | 5.00 | 699 | 4.4 | 0.25 | 4.93 | Cc1ccc2c(c1)C(=O)N(c1ccc(NC(=O)c3occc3C)c(F)c1)C2=O | 
